Tb MetRS inh: T. brucei MetRS inhibitors, primary screen, biochemical, luminescence | inhibition, % at 11.9 µM | 0.4% of 360,000 active | purified T. brucei MetRS, ATP depletion, Kinase-Glo luminescence | methionyl-tRNA synthetase (Trypanosoma brucei brucei);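 active means inhibition above a per-plate cutoff of the control wells' mean inhibition plus 3 SD, cut at about 5.5% in these data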
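Material: parasite MetRS enzyme / Replication: singlicate, one well per compound / Signal: luminescence of leftover ATP / Schedule: 2 h aminoacylation at 25 °C after 15 min preincubation / Medium: HEPES-MgCl2-KCl buffer plus DTT, spermine, BSA, pyrophosphatase / Doses: 11.9 µM single point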
ATG4B inhibitor: ATG4B protease inhibitors, primary screen, biochemical, fluorescence, uHTS; ATG4B cleavage of LC3-PLA2, NBD-HPC fluorescence, 1 h; inhibition, % at 8.33 µM; 0.51% of 340,000 active; AID 504462, 2011; Cysteine protease ATG4B (Homo sapiens), Q9Y4P1; in the data active means inhibition above about 40%
Rin1 Abl inh: inhibitors of Rin1-Abl protein binding, primary screen, biochemical, TR-FRET; Tyrosine-protein kinase ABL1 (Homo sapiens) + Ras and Rab interactor 1 (Homo sapiens), …; inhibition, % at 7.35 µM; 0.4% of 360,000 active; in the data active means inhibition above about 5%, passing the limit was not always enough
UCH37 inh: inhibitors of human UCH37 deubiquitinase, primary screen, biochemical, Ub-AMC cleavage, fluorescence. purified proteasome/UCH37. Ubiquitin carboxyl-terminal hydrolase isozyme L5 (Homo sapiens), Q9Y5K5. 0.33% of 330,000 active. AID 588478, 2011. inhibition, % (concentration not given with the values);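 active means mean inhibition over replicate wells above about 20%, limit read from the data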
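Material: Human UCH37 enzyme supplied as purified proteasome complex | Schedule: 30 min compound-proteasome preincubation then 25 min substrate reaction, room temperature | Detection: AMC fluorescence from Ub-AMC cleavage, excitation 355 nm, emission 460 nm | Benchmarks: Wells without proteasome as full block, compound-free enzyme plus substrate as uninhibited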
ATG4B conf: ATG4B protease inhibitors, retest, confirmation, biochemical, fluorescence, single concentration | shares compounds with ATG4B inhibitor | ATG4B protease fluorescent substrate cleavage assay | inhibition, % at 8.33 µM | 92% of 320 active; in the data active means inhibition above about 39%
PLA2 ctr: PLA2 enzyme inhibition, counter-screen for ATG4B inhibitor project, biochemical, single concentration, uHTS hits. shares compounds with ATG4B inhibitor. purified PLA2, NBD-C6-HPC fluorescence, 45 min. inhibition, % at 8.33 µM. 66% of 1,600 active. AID 588402, 2011; in the data active means inhibition above about 50%
Numbers stand for hits; . = inactive; / = not tested or not shown. The list is not random: actives were taken first. Their share in the collection is about 1.4%.

SMILES | Tb MetRS inh | ATG4B inhibitor | Rin1 Abl inh | UCH37 inh | PLA2 ctr | others
CC(C)c1nc(N2CCN(C(=O)c3ccco3)CC2)c2c3c(sc2n1)CCCC3 | . | 92 | . | . | 90
O=c1c2ccccc2nc(SCc2ccc([N+](=O)[O-])cc2)n1-c1ccccc1 | . | 40.0 | . | . | .
Cc1ccc(NC(=O)COC(=O)c2ccccc2Nc2ccccc2)cc1 | . | . | . | . | /
O=C(O)c1cccc(CSc2nc(-c3ccccc3)cc(C(F)(F)F)n2)c1 | . | . | . | . | /
Cc1ccsc1/C=C/C1=Cc2c(sc(NC(=O)CSc3n[nH]c(N)n3)c2C#N)C(C)(C)C1 | . | 66 | . | . | 52
COc1cc(CCc2ccccc2)c(C(=O)O)c(O)c1C/C=C(/C)CCC=C(C)C | . | 85.3 | . | . | 90.3
CC1(C)C2CCC1(C)C1(C2)NC(=O)c2ccccc2O1 (stereo not given) | . | 45 | . | . | . | ATG4B conf=70
O=C(COC(=O)c1cnc(Cl)c(Cl)c1)NCc1cccs1 | . | . | . | . | /
COC(=O)c1ccc(NC(=O)CN2CCN(c3ccccn3)CC2)cc1 | . | . | . | . | /
C#CCOCCOCCOCCNc1nc(N2CCN(C(=O)Cn3cc(CCCN=C(N)N)nn3)CC2)nc(N2CCN(C(=O)[C@H]([C@@H](C)CC)n3cc(CCCCN)nn3)CC2)n1 | . | . | . | . | /
Cc1sc2ncnc(SCC(=O)N3CCN(C(=O)c4ccco4)CC3)c2c1C | . | . | . | . | /
CCOc1ccc(C(CC(=O)O)NC(=O)CCCOc2ccc(Cl)cc2C)cc1 (stereo not given) | . | . | . | . | /
COc1cc(/C=C2/C(=N)N3C=CSC3=NC2=O)ccc1OCCCOc1c(C)cccc1C | . | 49 | . | . | . | ATG4B conf=57
Cc1ccc(N2C(=O)CN(Cc3ccccc3)C2=S)cc1C | . | 75 | . | . | 79
O=C1N[C@@H](c2ccccc2)COC(=O)[C@H](Cc2ccc(F)cc2)CC/C=C/C[C@@H]1CC(=O)N(CCO)Cc1ccccc1 | . | 48 | . | . | 57
O=C(c1ccc(NS(=O)(=O)c2ccc(F)cc2)cc1)N1CCOCC1 | . | . | . | . | /
CCc1c(C)sc2nc(C(C)C)nc(SCC(=O)N3CCc4ccccc4C3)c12 | / | 46 | / | . | 50
COc1cccc(C2CC(=O)Nc3cc(OC)c(OC)cc32)c1 (stereo not given) | . | . | . | . | /
O=C(c1ccc(-n2c(SCc3cccc(F)c3)nc3ccccc3c2=O)cc1)N1CCOCC1 | . | 47.9 | . | . | . | ATG4B conf=59.4
Cc1cc(C)nc(SCc2ccc(C(=O)N/N=C3\CC(C)CC(C)(C)C3)cc2)n1 (stereo not given) | . | 47 | . | / | . | ATG4B conf=76
Cc1cccc(/C=N/c2sc3c(c2C(=O)OC(C)(C)C)CCN(C)C3)c1O | . | . | . | / | /
O=C(O)Cc1sc(NC2CCCCC2)nc1-c1ccc(Cl)cc1 | . | 54 | . | . | . | ATG4B conf=65
CCOC(=O)C1=CC[C@@H](c2cccc(C)c2)N(S(=O)(=O)c2ccc(C)cc2)[C@H]1C(=O)OCC | . | . | . | . | /
COc1cc(CCc2ccccc2)c(C(=O)O)c(O)c1CC=C(C)C | . | 75.3 | . | / | 86.5
CC(=O)N1c2c(cc(Br)cc2S(=O)(=O)N2CCN(c3ccccc3F)CC2)CC1C (stereo not given) | . | 55 | . | . | 67
SMILES | Tb MetRS inh | ATG4B inhibitor | Rin1 Abl inh | UCH37 inh | PLA2 ctr | others
Fc1ccccc1C=NNc1cc(N2CCCCC2)ncn1 | / | / | / | . | /
COc1cc(/C=C2/C(=N)N3C=CSC3=NC2=O)ccc1OCCCOc1ccccc1C | . | . | . | . | /
Cn1c(SCC(=O)NCc2ccccc2)nnc1-c1ccc(NC(=O)CCc2ccccc2)cc1 | . | . | . | . | /
CCN1C[C@@H]2[C@@H]3C(=O)N(Cc4ccccc4)C(=O)[C@@H]3[C@](Cc3ccccc3)(C1=O)N2C(=O)c1ccc(Br)cc1 | . | . | . | . | /
COc1ccc(-c2cc(C(F)(F)F)nc(SCc3cccc(C(=O)O)c3)n2)cc1 | . | 44 | . | . | 56
O=C(NCCc1ccc(Cl)cc1Cl)c1ccc2nc[nH]c2c1 | . | 42.5 | . | . | 51.0
O=C(C1CCN(c2ncnc3c2nc2n3CCCCC2)CC1)N1CCCCC1 | . | . | . | . | /
O=C(CCCn1c(=S)[nH]c2cc3c(cc2c1=O)OCO3)N1CCc2ccccc2C1 | . | 60 | . | . | 63

Assay outcomes from PubChem BioAssay.
